Laboratory results from ChEMBL document CHEMBL1152843, “Synthesis of new series of 5,6-dihydro-4H-1,2-oxazines via hetero Diels-Alder reaction and evaluation of antimicrobial activity” (2009).
In brackets after ≈: the same amount, converted by molar mass.

Each molecule was assayed on Fusarium verticillioides (assay: Antifungal activity against Fusarium moniliforme at 20 ug after 48 hrs by cup diffusion method). Conditions: read-out: IZ.
Type: functional
In short: (§1)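 Cup diffusion on 9 cm plates seeded with 1 × 10⁶ cfu of fungi, with spores adjusted to at least 1 × 10⁶ cfu/ml in potato dextrose broth. Compound in DMF was placed in 5 mm agar cups and left 1 h to diffuse. Plates were incubated at 28 °C for 48 h and the inhibition zone read in mm. DMF was the negative control.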

Compound	zone of inhibition at 20 µg/disc
COc1ccc(C2=NOC(CCl)CC2)cc1 (centres undefined)	25.2 mm
Cc1ccc(C2=NOC(CCl)CC2)cc1C (centres undefined)	11.5 mm
Cc1ccc(C2=NOC(Cc3ccc4c(c3)OCO4)CC2)cc1C (centres undefined)	22.8 mm
CCOC(=O)C1CCC(c2ccc(OC)cc2)=NO1 (centres undefined)	28 mm

Each molecule was assayed on Fusarium oxysporum (assay: Antifungal activity against Fusarium oxysporum at 20 ug after 48 hrs by cup diffusion method). Conditions: read-out: IZ.
Type: functional
In short: as §1

Compound	zone of inhibition at 20 µg/disc
COc1ccc(C2=NOC(CCl)CC2)cc1 (centres undefined)	29.7 mm
Cc1ccc(C2=NOC(CCl)CC2)cc1C (centres undefined)	20.7 mm
Cc1ccc(C2=NOC(Cc3ccc4c(c3)OCO4)CC2)cc1C (centres undefined)	25.3 mm
CCOC(=O)C1CCC(c2ccc(OC)cc2)=NO1 (centres undefined)	30.7 mm

These molecules were tested on Aspergillus flavus (assay: Antifungal activity against Aspergillus flavus after 48 hrs by cup diffusion method). Conditions: not given.
Type: functional

MIC	Compound
15 µg/mL (≈ 62.6 µM)	COc1ccc(C2=NOC(CCl)CC2)cc1 (centres undefined)
15 µg/mL (≈ 63.1 µM)	Cc1ccc(C2=NOC(CCl)CC2)cc1C (centres undefined)
10 µg/mL (≈ 30.9 µM)	Cc1ccc(C2=NOC(Cc3ccc4c(c3)OCO4)CC2)cc1C (centres undefined)
10 µg/mL (≈ 38 µM)	CCOC(=O)C1CCC(c2ccc(OC)cc2)=NO1 (centres undefined)

These molecules were tested on Aspergillus niger (assay: Antifungal activity against Aspergillus niger after 48 hrs by cup diffusion method). Conditions: not given.
Type: functional

MIC	Compound
20 µg/mL (≈ 83.4 µM)	COc1ccc(C2=NOC(CCl)CC2)cc1 (centres undefined)
15 µg/mL (≈ 63.1 µM)	Cc1ccc(C2=NOC(CCl)CC2)cc1C (centres undefined)
15 µg/mL (≈ 46.4 µM)	Cc1ccc(C2=NOC(Cc3ccc4c(c3)OCO4)CC2)cc1C (centres undefined)
15 µg/mL (≈ 57 µM)	CCOC(=O)C1CCC(c2ccc(OC)cc2)=NO1 (centres undefined)

What follows are molecules tested on Fusarium verticillioides (assay: Antifungal activity against Fusarium moniliforme after 48 hrs by cup diffusion method). Conditions: not given.
Type: functional

MIC	Compound
15 µg/mL (≈ 62.6 µM)	COc1ccc(C2=NOC(CCl)CC2)cc1 (centres undefined)
20 µg/mL (≈ 84.1 µM)	Cc1ccc(C2=NOC(CCl)CC2)cc1C (centres undefined)
20 µg/mL (≈ 61.8 µM)	Cc1ccc(C2=NOC(Cc3ccc4c(c3)OCO4)CC2)cc1C (centres undefined)
20 µg/mL (≈ 76 µM)	CCOC(=O)C1CCC(c2ccc(OC)cc2)=NO1 (centres undefined)

The molecules below were run on Fusarium oxysporum (assay: Antifungal activity against Fusarium oxysporum after 48 hrs by cup diffusion method). Conditions: not given.
Type: functional

MIC	Compound
10 µg/mL (≈ 41.7 µM)	COc1ccc(C2=NOC(CCl)CC2)cc1 (centres undefined)
10 µg/mL (≈ 42.1 µM)	Cc1ccc(C2=NOC(CCl)CC2)cc1C (centres undefined)
10 µg/mL (≈ 30.9 µM)	Cc1ccc(C2=NOC(Cc3ccc4c(c3)OCO4)CC2)cc1C (centres undefined)
10 µg/mL (≈ 38 µM)	CCOC(=O)C1CCC(c2ccc(OC)cc2)=NO1 (centres undefined)

These molecules were tested on Klebsiella pneumoniae (assay: Antibacterial activity against Klebsiella pneumoniae […] at 20 ug after 24 hrs by cup diffusion method). Conditions: read-out: IZ.
Type: functional
In short: (§2)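 Agar cup diffusion. Plates of sterile medium in 9 cm dishes were seeded with 1 × 10⁵ cfu of bacteria, with the suspension adjusted to at least 1 × 10⁵ cfu/ml in nutrient broth. Compound in DMF was placed in 5 mm cups and pre-diffused for 1 h. Plates were incubated at 37 °C for 24 h and the inhibition zone measured in mm. DMF served as negative control.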

Compound	zone of inhibition at 20 µg/disc
COc1ccc(C2=NOC(CCl)CC2)cc1 (centres undefined)	17.7 mm
Cc1ccc(C2=NOC(CCl)CC2)cc1C (centres undefined)	15.8 mm
Cc1ccc(C2=NOC(Cc3ccc4c(c3)OCO4)CC2)cc1C (centres undefined)	15.5 mm
CCOC(=O)C1CCC(c2ccc(OC)cc2)=NO1 (centres undefined)	14.8 mm

What follows are molecules tested on Escherichia coli (assay: Antibacterial activity against Escherichia coli MTCC 443 at 20 ug after 24 hrs by cup diffusion method). Conditions: MTCC 443, 24 h, read-out: IZ.
Type: functional
In short: as §2

Compound	zone of inhibition at 20 µg/disc
COc1ccc(C2=NOC(CCl)CC2)cc1 (centres undefined)	9.5 mm
Cc1ccc(C2=NOC(CCl)CC2)cc1C (centres undefined)	14.8 mm
Cc1ccc(C2=NOC(Cc3ccc4c(c3)OCO4)CC2)cc1C (centres undefined)	11.5 mm
CCOC(=O)C1CCC(c2ccc(OC)cc2)=NO1 (centres undefined)	24.7 mm

Each molecule was assayed on Pseudomonas aeruginosa (assay: Antibacterial activity against Pseudomonas aeruginosa MTCC 1688 at 20 ug after 24 hrs by cup diffusion method). Conditions: MTCC 1688, 24 h, read-out: IZ.
Type: functional
In short: as §2

Compound	zone of inhibition at 20 µg/disc
COc1ccc(C2=NOC(CCl)CC2)cc1 (centres undefined)	29.5 mm
Cc1ccc(C2=NOC(CCl)CC2)cc1C (centres undefined)	17.6 mm
Cc1ccc(C2=NOC(Cc3ccc4c(c3)OCO4)CC2)cc1C (centres undefined)	11 mm
CCOC(=O)C1CCC(c2ccc(OC)cc2)=NO1 (centres undefined)	23.7 mm

Each molecule was assayed on Staphylococcus aureus (assay: Antibacterial activity against Staphylococcus aureus MTCC 737 at 20 ug after 24 hrs by cup diffusion method). Conditions: MTCC 737, 24 h, read-out: IZ.
Type: functional
In short: as §2

Compound	zone of inhibition at 20 µg/disc
COc1ccc(C2=NOC(CCl)CC2)cc1 (centres undefined)	14.7 mm
Cc1ccc(C2=NOC(CCl)CC2)cc1C (centres undefined)	20.7 mm
Cc1ccc(C2=NOC(Cc3ccc4c(c3)OCO4)CC2)cc1C (centres undefined)	21.3 mm
CCOC(=O)C1CCC(c2ccc(OC)cc2)=NO1 (centres undefined)	16.7 mm

These molecules were tested on Escherichia coli (assay: Antibacterial activity against Escherichia coli MTCC 443 after 24 hrs by cup diffusion method). Conditions: MTCC 443, 24 h.
Type: functional

MIC	Compound
20 µg/mL (≈ 83.4 µM)	COc1ccc(C2=NOC(CCl)CC2)cc1 (centres undefined)
20 µg/mL (≈ 84.1 µM)	Cc1ccc(C2=NOC(CCl)CC2)cc1C (centres undefined)
30 µg/mL (≈ 92.8 µM)	Cc1ccc(C2=NOC(Cc3ccc4c(c3)OCO4)CC2)cc1C (centres undefined)
35 µg/mL (≈ 133 µM)	CCOC(=O)C1CCC(c2ccc(OC)cc2)=NO1 (centres undefined)

Each molecule was assayed on Klebsiella pneumoniae (assay: Antibacterial activity against Klebsiella pneumoniae […] after 24 hrs by cup diffusion method). Conditions: not given.
Type: functional

MIC	Compound
10 µg/mL (≈ 41.7 µM)	COc1ccc(C2=NOC(CCl)CC2)cc1 (centres undefined)
15 µg/mL (≈ 63.1 µM)	Cc1ccc(C2=NOC(CCl)CC2)cc1C (centres undefined)
20 µg/mL (≈ 61.8 µM)	Cc1ccc(C2=NOC(Cc3ccc4c(c3)OCO4)CC2)cc1C (centres undefined)
25 µg/mL (≈ 95 µM)	CCOC(=O)C1CCC(c2ccc(OC)cc2)=NO1 (centres undefined)

These molecules were tested on Pseudomonas aeruginosa (assay: Antibacterial activity against Pseudomonas aeruginosa MTCC 1688 after 24 hrs by cup diffusion method). Conditions: MTCC 1688, 24 h.
Type: functional

MIC	Compound
15 µg/mL (≈ 62.6 µM)	COc1ccc(C2=NOC(CCl)CC2)cc1 (centres undefined)
15 µg/mL (≈ 63.1 µM)	Cc1ccc(C2=NOC(CCl)CC2)cc1C (centres undefined)
20 µg/mL (≈ 61.8 µM)	Cc1ccc(C2=NOC(Cc3ccc4c(c3)OCO4)CC2)cc1C (centres undefined)
20 µg/mL (≈ 76 µM)	CCOC(=O)C1CCC(c2ccc(OC)cc2)=NO1 (centres undefined)

Each molecule was assayed on Staphylococcus aureus (assay: Antibacterial activity against Staphylococcus aureus MTCC 737 after 24 hrs by cup diffusion method). Conditions: MTCC 737, 24 h.
Type: functional

MIC	Compound
10 µg/mL (≈ 41.7 µM)	COc1ccc(C2=NOC(CCl)CC2)cc1 (centres undefined)
10 µg/mL (≈ 42.1 µM)	Cc1ccc(C2=NOC(CCl)CC2)cc1C (centres undefined)
15 µg/mL (≈ 46.4 µM)	Cc1ccc(C2=NOC(Cc3ccc4c(c3)OCO4)CC2)cc1C (centres undefined)
20 µg/mL (≈ 76 µM)	CCOC(=O)C1CCC(c2ccc(OC)cc2)=NO1 (centres undefined)

What follows are molecules tested on Aspergillus flavus (assay: Antifungal activity against Aspergillus flavus at 20 ug after 48 hrs by cup diffusion method). Conditions: read-out: IZ.
Type: functional
In short: as §1

Compound	zone of inhibition at 20 µg/disc
COc1ccc(C2=NOC(CCl)CC2)cc1 (centres undefined)	21.7 mm
Cc1ccc(C2=NOC(CCl)CC2)cc1C (centres undefined)	9.5 mm
Cc1ccc(C2=NOC(Cc3ccc4c(c3)OCO4)CC2)cc1C (centres undefined)	18.8 mm
CCOC(=O)C1CCC(c2ccc(OC)cc2)=NO1 (centres undefined)	25.5 mm

The molecules below were run on Aspergillus niger (assay: Antifungal activity against Aspergillus niger at 20 ug after 48 hrs by cup diffusion method). Conditions: read-out: IZ.
Type: functional
In short: as §1

Compound	zone of inhibition at 20 µg/disc
COc1ccc(C2=NOC(CCl)CC2)cc1 (centres undefined)	19.5 mm
Cc1ccc(C2=NOC(CCl)CC2)cc1C (centres undefined)	8.5 mm
Cc1ccc(C2=NOC(Cc3ccc4c(c3)OCO4)CC2)cc1C (centres undefined)	15.7 mm
CCOC(=O)C1CCC(c2ccc(OC)cc2)=NO1 (centres undefined)	24.2 mm
